This is an account of results in ChEMBL document CHEMBL1125497, “Synthesis and anticonvulsant activity of enaminones” (J Med Chem, 1992).

Data set [1] in a line: Antiepileptic activity in male CF1 mice 30 min after administration measured in neurological toxicity (Tox) test at a dose of 30 mg/kg (no. of animals treated /protected); activity value is 0/4. It is filed as functional, Mus musculus.
The nature of data set [2]: Antiepileptic activity in male CF1 mice 30 min after administration measured in subcutaneous pentylenetetrazole (scMet) test at a dose of 300 mg/kg (no. of animals treated /protected); activity value is 0/1. It is filed as functional, Mus musculus.
Data set [3] can be described thus: Antiepileptic activity in male CF1 mice 30 min after administration measured in subcutaneous pentylenetetrazole (scMet) test at a dose of 30 mg/kg (no. of animals treated /protected); activity value is 1/1. The data set is classed as functional, Mus musculus.
Data set [4] can be described thus: Antiepileptic activity in male CF1 mice 4 hr after administration measured in maximum electroshock seizure(MES) test at a dose of 300 mg/kg (no. of animals treated /protected); activity value is 0/1. It is filed as functional, Mus musculus.
A short description of data set [5]: Antiepileptic activity in male CF1 mice 30 min after administration measured in maximum electroshock seizure(MES) test at a dose of 300 mg/kg (no. of animals treated /protected); activity value is 1/1. The data set is classed as functional, Mus musculus.
Data set [6] in a line: Antiepileptic activity in male CF1 mice 30 min after administration measured in maximum electroshock seizure(MES) test at a dose of 30 mg/kg (no. of animals treated /protected); activity value is 0/1. It is filed as functional, Mus musculus.
Data set [7] is described as follows: Antiepileptic activity in male CF1 mice 4 hr after administration measured in maximum electroshock seizure(MES) test at a dose of 30 mg/kg (no. of animals treated /protected); activity value is 0/1. The data set is classed as functional, Mus musculus.
The nature of data set [8]: Antiepileptic activity in male CF1 mice 4 hr after administration measured in neurological toxicity (Tox) test at a dose of 300 mg/kg (no. of animals treated /protected); activity value is 0/2. The data set is classed as functional, Mus musculus.
Data set [9] in a line: Antiepileptic activity in male CF1 mice 4 hr after administration measured in neurological toxicity (Tox) test at a dose of 30 mg/kg (no. of animals treated /protected); activity value is 0/2. It is filed as functional, Mus musculus.
Data set [10] is described as follows: Antiepileptic activity in male CF1 mice 4 hr after administration measured in subcutaneous pentylenetetrazole (scMet) test at a dose of 300 mg/kg (no. of animals treated /protected); activity value is 0/1. The data set is classed as functional, Mus musculus.
Data set [11] is described as follows: Antiepileptic activity in male CF1 mice 4 hr after administration measured in subcutaneous pentylenetetrazole (scMet) test at a dose of 30 mg/kg; activity value is 0/1. It is filed as functional, Mus musculus.
Data set [12] is described as follows: Dose at which anticonvulsant activity was observed in mice. The data set is classed as functional, Mus musculus.
Data set [13] is described as follows: Antiepileptic activity in male CF1 mice 30 min after administration measured in neurological toxicity (Tox) test at a dose of 300 mg/kg (no. of animals treated /protected); activity value is 2/4. The data set is classed as functional, Mus musculus.
Data set [14] can be described thus: Antiepileptic activity in male CF1 mice 30 min after administration measured in subcutaneous pentylenetetrazole (scMet) test at a dose of 300 mg/kg (no. of animals treated /protected); activity value is 1/1. The data set is classed as functional, Mus musculus.
Data set [15] can be described thus: Antiepileptic activity in male CF1 mice 4 hr after administration measured in maximum electroshock seizure(MES) test at a dose of 300 mg/kg (no. of animals treated /protected); activity value is 1/1. It is filed as functional, Mus musculus.
Data set [16] is described as follows: Antiepileptic activity in male CF1 mice 4 hr after administration measured in subcutaneous pentylenetetrazole (scMet) test at a dose of 300 mg/kg; activity value is 0/1. It is filed as functional, Mus musculus.
A short description of data set [17]: Antiepileptic activity in male CF1 mice 30 min after administration measured in neurological toxicity (Tox) test at a dose of 300 mg/kg (no. of animals treated /protected); activity value is 0/4. The data set is classed as functional, Mus musculus.
Data set [18] in a line: Antiepileptic activity in male CF1 mice 30 min after administration measured in subcutaneous pentylenetetrazole (scMet) test at a dose of 100 mg/kg (no. of animals treated /protected); activity value is 1/1. It is filed as functional, Mus musculus.
A short description of data set [19]: Antiepileptic activity in male CF1 mice 4 hr after administration measured in maximum electroshock seizure(MES) test at a dose of 100 mg/kg (no. of animals treated /protected); activity value is 0/3. The data set is classed as functional, Mus musculus.
The nature of data set [20]: Antiepileptic activity in male CF1 mice 30 min after administration measured in maximum electroshock seizure(MES) test at a dose of 100 mg/kg (no. of animals treated /protected); activity value is 0/3. It is filed as functional, Mus musculus.
The nature of data set [21]: Antiepileptic activity in male CF1 mice 30 min after administration measured in neurological toxicity (Tox) test at a dose of 100 mg/kg (no. of animals treated /protected); activity value is 0/4. The data set is classed as functional, Mus musculus.
Data set [22] is described as follows: Antiepileptic activity in male CF1 mice 4 hr after administration measured in neurological toxicity (Tox) test at a dose of 100 mg/kg (no. of animals treated /protected); activity value is 0/2. It is filed as functional, Mus musculus.
The nature of data set [23]: Antiepileptic activity in male CF1 mice 4 hr after administration measured in subcutaneous pentylenetetrazole (scMet) test at a dose of 100 mg/kg (no. of animals treated /protected); activity value is 0/1. The data set is classed as functional, Mus musculus.
Data set [24] is described as follows: Dose elevating electroshock induced seizure by 20% in CF1 mice after ip administration. The data set is classed as functional, Mus musculus. In short, it runs like this:
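In CF1 male mice (ca. 24–34 g), compound was given ip in 0.5% methylcellulose. The current giving hind limb extension in 50% of mice was found by the up-and-down method, with 15–25 mice per group and a vehicle control group run with each experimental group. At least three doses were tested. The dose raising threshold current by 20% was taken from a plot of dose against % threshold increase.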

Data set [25] can be described thus: Dose protecting 50% of the mice from tonic hind limb extension at the time of […] after ip administration. As to conditions: Mus musculus, Hindlimb. It is filed as functional. In short, it runs like this: (§1)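 Phase II quantification in CF1 male mice (ca. 24–34 g), dosing ip or po in 0.5% methylcellulose suspension. ED50 is protection from tonic hind limb extension in MES. TD50 is rotorod neurotoxicity. Both were read at time of peak effect and derived by Litchfield–Wilcoxon with 95% confidence limits.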

Data set [26] can be described thus: Dose protecting 50% of the mice from tonic hind limb extension at the time of peak convulsant effect after po administration. It is filed as functional. As to conditions: Mus musculus, Hindlimb. In short, it runs like this:
as §1

Data set [27] in a line: Antiepileptic activity in male CF1 mice 30 min after administration measured in subcutaneous pentylenetetrazole (scMet) test at a dose of 100 mg/kg (no. of animals treated /protected) activity value is 0/1. The data set is classed as functional, Mus musculus.
Data set [28] in a line: Antiepileptic activity in male CF1 mice 30 min after administration measured in maximum electroshock seizure(MES) test at a dose of 100 mg/kg (no. of animals treated /protected); activity value is 1/3. The data set is classed as functional, Mus musculus.
Data set [29] is described as follows: Antiepileptic activity in male CF1 mice 30 min after administration measured in neurological toxicity (Tox) test at a dose of 100 mg/kg (no. of animals treated /protected); activity value is 0/8. The data set is classed as functional, Mus musculus.
Data set [30] is described as follows: Dose showing neurotoxicity in 50% of the at the time of peak neurotoxic effect in CF1 MICE after ip administration. The data set is classed as toxicity, organism-based. Conditions: CF1, mouse, in vivo. The method, boiled down: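 CF1 male mice (ca. 24–34 g), dosed ip in 0.5% methylcellulose suspension. Neurotoxicity measured by the rotorod test at the time of peak neurotoxic effect. TD50 and confidence limits by the Litchfield-Wilcoxon method.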

A short description of data set [31]: Time of peak anticonvulsant effect in CF1 MICE after ip administration. The data set is classed as functional, Mus musculus. The method, boiled down: (§2)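 Male CF1 mice (ca. 24–34 g), compound in 0.5% methylcellulose suspension given ip or po; time (h) at which MES protection (against tonic hind limb extension) peaked was recorded and used for ED50 determination.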

A short description of data set [32]: Time of peak anticonvulsant effect in CF1 MICE after po administration. It is filed as functional, Mus musculus. In short, it runs like this:
as §2

Data set [33] in a line: Time of peak neurotoxic effect in CF1 MICE after ip administration. The data set is classed as ADME, organism-based. As to conditions: mouse, in vivo. The method, boiled down: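 Male CF1 mice (ca. 24–34 g), compound ip in 0.5% methylcellulose suspension; neurological deficit assessed by rotorod test, time (h) of peak neurotoxic effect recorded for TD50 determination.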

The nature of data set [34]: Antiepileptic activity in male CF1 mice 4 hr after administration measured in neurological toxicity (Tox) test at a dose of 100 mg/kg (no. of animals treated /protected); activity value is 0/4. The data set is classed as functional, Mus musculus.
A short description of data set [35]: Antiepileptic activity in male CF1 mice 4 hr after administration measured in subcutaneous pentylenetetrazole (scMet) test at a dose of 100 mg/kg; activity value is 0/1. It is filed as functional, Mus musculus.
Data set [36] is described as follows: Antiepileptic activity in male CF1 mice 30 min after administration measured in neurological toxicity (Tox) test at a dose of 300 mg/kg (no. of animals treated /protected); activity value is 1/4. It is filed as functional, Mus musculus.
Data set [37] can be described thus: Protective index was measured as TD50/MES ED50 in mice on ip administration. It is filed as ADME, organism-based. Conditions: mouse, in vivo, read-out: PI. In short, it runs like this:
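Male CF1 mice (ca. 24–34 g), compound given ip as 0.5% methylcellulose suspension. MES ED50 = dose protecting 50% from tonic hind limb extension; TD50 = median neurotoxic dose by rotorod; both at time of peak effect, with confidence limits by Litchfield and Wilcoxon. PI = TD50/MES ED50.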

Consider `COC(=O)C1C(=O)C=C(Nc2ccc(C)cc2)CC1C` (configuration not stated), for which the Activity in data set [1] is 0; in data set [2] it was 0; in data set [3], 1; in data set [4], 0; in data set [5], 1; in data set [6] it was 0. For the same compound, the Activity in data set [7] was 0; in data set [8] it was 0; in data set [9], 0; in data set [10], 0; in data set [11], 0; in data set [13], 2. Moreover, the Dose entry in data set [12] is reported as “<=100 mg kg-1”.

As to `COC(=O)C1C(=O)C=C(NCc2ccc(Cl)cc2)CC1C` (configuration not stated), the Activity was 1 in data set [14]; 1 in data set [5]; 1 in [15]; 0 in data set [8]; 0 in data set [16]; 0 in [17]. Moreover, in [12], the Dose was more than 100 mg/kg.

For `COC(=O)C1C(=O)C=C(Nc2ccc([N+](=O)[O-])cc2)CC1C` (configuration not stated), the Activity came to 1 in data set [18]; 0 in [19]; 0 in [20]; 0 in data set [21]; 0 in data set [22]; 0 in data set [23].

On to `CC1(C)CC(O)=C/C(=N\Cc2ccccc2)C1`, for which the Dose in data set [24] was 20 mg/kg; in [12], more than 100 mg/kg. For the same compound, the ED50 in data set [25] came out at 53 mg/kg; in data set [26], 211 mg/kg. Further, the Activity in data set [2] was determined as 0; in data set [27], 0; in [19], 0; in [28], 1; in data set [5] it was 1; in [29] it was 0. Further, the Activity in [15] was 1; in data set [34], 0; in data set [8], 0; in data set [35], 0; in data set [10], 0; in [36], 1. The compound also yielded a TD50 in data set [30] of 148 mg/kg. Also, the TPE in data set [31] stood at 0.5; in data set [32], 0.5; in data set [33], 0.25. In data set [37], the selectivity ratio is 2.8.

The ED50 is the dose that gives a 50% effect, or the effect in half of the subjects. A higher ED50 goes with weaker potency. In general, TD50 refers to the dose at which the toxic effect under study appears in half of the subjects. Lower therefore signals greater toxicity.
